Assay results taken from article PMC7337098 (Cell reports, 2020).
Counter-ions that a name gives are not always drawn. Like-named read-outs stand apart in the source and are kept apart here.

Assays:
P2X3R [1] = target: T1, P2X3R (Homo sapiens, UniProt P56373); type: cell-based; conditions: 100 μM ATP, outside-out patch
T1 sequence (P56373 1-397): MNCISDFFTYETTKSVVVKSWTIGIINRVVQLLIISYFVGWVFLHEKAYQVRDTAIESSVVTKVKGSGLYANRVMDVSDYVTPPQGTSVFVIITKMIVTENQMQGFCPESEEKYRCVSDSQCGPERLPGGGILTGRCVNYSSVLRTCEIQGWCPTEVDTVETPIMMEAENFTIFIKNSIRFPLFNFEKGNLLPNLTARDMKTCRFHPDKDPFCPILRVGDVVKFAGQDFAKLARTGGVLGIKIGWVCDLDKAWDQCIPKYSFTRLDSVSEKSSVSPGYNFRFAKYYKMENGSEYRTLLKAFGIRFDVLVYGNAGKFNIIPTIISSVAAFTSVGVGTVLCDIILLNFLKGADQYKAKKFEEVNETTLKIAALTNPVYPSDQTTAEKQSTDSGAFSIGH

P2XRs in DRG neurons = experiment: Whole-cell recording of ATP-evoked currents, primary DRG neurons from WT mice; type: cell-based; conditions: Mus musculus, DRG neuron, read-out: ATP EC50
P2X3R [2] = target: T1, P2X3R; experiment: Calcium FLIPR ATP dose response, P2X3R-stable HEK cells transfected with pcDNA3; type: cell-based
P2X3R with TMEM163 [3] = target: T2, P2X3R with TMEM163 (Homo sapiens, UniProt P56373); type: cell-based; conditions: 100 μM ATP, outside-out patch
T2 sequence (P56373 1-397): T1 sequence (P56373 1-397)
T2 sequence (Q8TC26 1-289 partner): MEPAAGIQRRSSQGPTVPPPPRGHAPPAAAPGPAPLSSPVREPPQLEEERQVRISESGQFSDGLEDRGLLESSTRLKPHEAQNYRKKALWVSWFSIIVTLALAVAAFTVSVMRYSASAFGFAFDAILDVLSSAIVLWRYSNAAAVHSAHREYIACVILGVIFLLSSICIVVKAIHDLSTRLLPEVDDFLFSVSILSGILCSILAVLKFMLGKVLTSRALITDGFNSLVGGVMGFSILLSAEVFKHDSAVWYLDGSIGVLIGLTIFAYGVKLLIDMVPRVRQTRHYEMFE

WT mice = experiment: ATP-evoked freezing behavior after hind paw injection; type: in vivo, mouse; conditions: 3 μmol ATP into hind paw, 4 min after injection, saline 6.7 ± 3.2 s
P2X3R with TMEM163 [4] = target: T2, P2X3R with TMEM163; experiment: Calcium FLIPR ATP dose response, P2X3R-stable HEK cells transfected with TMEM163; type: cell-based
[5] = test system: endogenous P2 receptors in HEK cells; experiment: Calcium FLIPR response of HEK cells; type: cell-based, human; conditions: untransfected (Mock) HEK cells
P2X3R [6] = target: T1, P2X3R; type: cell-based
[7] = test system: P2XRs in TMEM163 KO DRG neurons; type: cell-based; conditions: Mus musculus, DRG neuron, read-out: ATP EC50
P2X3R with TMEM163 [8] = target: T2, P2X3R with TMEM163; type: cell-based
[9] = test system: P2XR in cerebellar granule cells; type: cell-based, mouse; conditions: TNP-ATP 10 μM co-applied with ATP; untreated 23.55 ± 6.96 pA; n = 3
P2X3R and P2X2R = experiment: Calcium FLIPR assay, HEK cells stably expressing both P2X3R and P2X2R; type: cell-based, human; conditions: read-out: α,β-MeATP EC50, HEK cell lines stably expressing both P2X3R and P2X2R
P2X4R = target: T3, P2X4R (Homo sapiens, UniProt Q99571); type: cell-based; conditions: P2X4R alone; 10 μM ivermectin pre-applied 10 s; ATP 1.3 μM; n = 7
T3 sequence (Q99571 1-388): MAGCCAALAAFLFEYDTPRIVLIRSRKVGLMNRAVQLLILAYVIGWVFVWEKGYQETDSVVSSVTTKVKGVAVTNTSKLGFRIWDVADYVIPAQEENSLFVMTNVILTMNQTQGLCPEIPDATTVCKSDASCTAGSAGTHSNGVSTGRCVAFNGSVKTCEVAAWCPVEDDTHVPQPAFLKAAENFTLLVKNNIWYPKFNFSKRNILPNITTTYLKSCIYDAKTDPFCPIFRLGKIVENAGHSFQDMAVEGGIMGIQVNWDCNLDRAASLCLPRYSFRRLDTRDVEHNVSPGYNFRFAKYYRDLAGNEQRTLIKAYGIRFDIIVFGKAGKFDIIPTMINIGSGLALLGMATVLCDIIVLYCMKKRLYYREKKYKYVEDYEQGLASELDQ
In short: (§1)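 Xenopus oocytes (surgically harvested, collagenase-treated) co-injected with 25 pg P2X4R cRNA plus 2 ng TMEM163 cRNA, or 2 ng Neto2 cRNA as the control. TEVC at Vh −30 mV, room temperature, in 90 mM NaCl, 1 mM KCl, 2 mM CaCl2, 10 mM HEPES pH 7.4. […] Mean ± SEM; Student's t test.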

P2X4R with TMEM163 = target: T4, P2X4R with TMEM163 (Homo sapiens, UniProt Q99571); type: cell-based; conditions: 10 μM ivermectin pre-applied 10 s, ATP 1.3 μM, n = 7
T4 sequence (Q99571 1-388): T3 sequence (Q99571 1-388)
In short: as §1

Compound: Nc1ncnc2c1ncn2[C@@H]1O[C@H](COP(=O)([O-])OP(=O)([O-])OP(=O)([O-])[O-])[C@@H](O)[C@H]1O.[Mg+2].[Mg+2] [ATP, Adenosine 5′-triphosphate magnesium salt]
- mean rise time of ATP-evoked currents (P2X3R [1]): 0.43 ± 0.042 ms
- EC50 (P2XRs in DRG neurons): 5.92 ± 1.17 µM
- Hill coefficient (P2X3R [2]): 0.99 ± 0.03
- mean rise time of ATP-evoked currents (P2X3R with TMEM163 [3]): 0.50 ± 0.061 ms
- mean cumulative duration of freezing behaviors (WT mice): 74 ± 7.1 s
- EC50 (P2X3R with TMEM163 [4]): 1270 ± 110 nM
- Hill coefficient (P2X3R with TMEM163 [4]; P2X3R with TMEM163, ATP calcium FLIPR dose response): 0.73 ± 0.04
- ATP concentrations at which HEK cells (Mock) responded [5]: above 1 μM
- EC50 (P2X3R [6]): 1300 ± 230 nM
- Hill coefficient (P2X3R [6]; P2X3R, ATP TEVC dose response): 1.04 ± 0.14
- EC50 [7]: 31 ± 15.1 µM
- EC50 (P2X3R with TMEM163 [8]; ATP EC50, 25 pg P2X3R with 2 ng TMEM163, TEVC, 20-min interval): 261 ± 27.2 nM
- Hill coefficient (P2X3R with TMEM163 [8]; P2X3R with TMEM163, ATP TEVC dose response): 0.98 ± 0.15

Compound: Nc1ncnc2c1ncn2[C@@H]1O[C@H](COP(=O)(O)OP(=O)(O)OP(=O)(O)O)[C@H]2OC3(O[C@H]21)C([N+](=O)[O-])=CC(=[N+]([O-])[O-])C=C3[N+](=O)[O-] (some centres unmarked) [TNP-ATP, TNP-ATP triethylammonium salt]
- ATP-evoked current [9]: 0.53 ± 0.25 pA

Compound: Nc1ncnc2c1ncn2[C@@H]1O[C@H](COP(=O)(O)CP(=O)(O)OP(=O)(O)O)[C@@H](O)[C@H]1O [α,β-MeATP, α, β-Methyleneadenosine 5′-triphosphate lithium salt]
- EC50 (P2X3R and P2X2R): 656 ± 88.7 nM

Compound: ivermectin
- potentiation of ATP-evoked currents (ratio with and without ivermectin) (P2X4R): 3.7 ± 0.5 times
- potentiation of ATP-evoked currents (ratio with and without ivermectin) (P2X4R with TMEM163): 1.9 ± 0.2 times
